Holding throughout (assay type): functional, cell-based
The test system of one assay is A549. Put plainly: Cytotoxicity against human A549 cells assessed as decrease in cell viability after 72 hrs by SRB assay. Particulars: A549, 72 h. Summed up:
(§1)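 Cells from the Korean Cell Line Bank were grown in RPMI 1640 with 10% FBS and penicillin/streptomycin/amphotericin B at 37 °C under 5% CO2. They were seeded at 5 × 10^4 cells/mL and exposed to a range of compound concentrations for 72 h. Cells were fixed in 10% TCA and stained with 0.4% SRB in 1% acetic acid. Dye was dissolved in 10 mM Tris (pH 10.0) and read at A515. Viability is relative to vehicle; IC50 by nonlinear regression.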
(In general: In SRB staining, fixed cells bind dye roughly in proportion to their protein.)

Another assay relates to PC-3. Put plainly: Cytotoxicity against human PC3 cells assessed as decrease in cell viability after 72 hrs by SRB assay. To be noted: PC-3, 72 h. In outline: as §1
A further assay relates to SK-HEP1. Description: Cytotoxicity against human SKHEP1 cells assessed as decrease in cell viability after 72 hrs by SRB assay. Particulars: SK-HEP1, 72 h. In outline: (§2)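 Maintained in DMEM with 10% FBS and penicillin/streptomycin/amphotericin B at 37 °C in humidified 5% CO2; cell lines from the Korean Cell Line Bank. Plated at 5 × 10^4 cells/mL and treated with various concentrations for 72 h. Then 10% TCA fixation, 0.4% SRB staining in 1% acetic acid, solubilisation in 10 mM Tris pH 10.0 and absorbance at 515 nm. Viability is versus vehicle control; IC50 from nonlinear regression.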

For the next assay, the system named is SNU-638. Description: Cytotoxicity against human SNU638 cells assessed as decrease in cell viability after 72 hrs by SRB assay. To be noted: SNU-638, 72 h. Summed up:
as §1

For the next assay, the system named is MDA-MB-231. Description: Cytotoxicity against human MDA-MB-231 cells assessed as decrease in cell viability after 72 hrs by SRB assay. To be noted: MDA-MB-231, 72 h. In outline:
as §2

The next assay has as its system HCT-116. Put plainly: Cytotoxicity against human HCT116 cells assessed as decrease in cell viability after 72 hrs by SRB assay. To be noted: HCT-116, 72 h. Summed up:
as §1

pIC50: −log10 of the molar value. Bounds are passed on as bounds.

By pIC50 is commonly meant the negative decadic logarithm of the IC50, by convention in mol/L.

Turning to `Nc1nc(=O)n([C@@H]2C(F)=C(CO)[C@@H](O)[C@H]2O)cc1Br`, the pIC50 with A549, in the assay on PC-3, in the assay with SK-HEP1, in the assay with SNU-638, in the assay with MDA-MB-231 and with HCT-116 was below 4.00 in each case.

As to `Nc1ccn([C@@H]2O[C@H](CO)[C@@H](O)[C@@H]2O)c(=O)n1` [CYTARABINE], the pIC50 with A549 was 5.76; with PC-3 it was 4.32; with SK-HEP1 it was 5.74; in the assay with SNU-638, 5.97; with MDA-MB-231, 4.98; in the assay on HCT-116, 5.36.

Regarding `Nc1nc(=O)n([C@@H]2C(F)=C(CO)[C@@H](O)[C@H]2O)cc1I`, the negative logarithm of the IC50 (pIC50) in the assay on A549 was below 4.00; in the assay on PC-3 it was 4.08; in the assay with SK-HEP1 it was below 4.00; in the assay on SNU-638, 4.08; in the assay on MDA-MB-231, 4.10; in the assay on HCT-116, 4.00.

Regarding `Nc1nc(N)c2ncn([C@@H]3C(F)=C(CO)[C@@H](O)[C@H]3O)c2n1`, the pIC50 in the assay with A549 was 4.07; in the assay with PC-3, below 4.00; with SK-HEP1, below 4.00; in the assay on SNU-638, 4.49; in the assay with MDA-MB-231, 4.64; with HCT-116, 4.66.

As for `OCC1=C(F)[C@@H](n2cnc3c(O)ncnc32)[C@H](O)[C@@H]1O`, the pIC50 in the assay with A549, in the assay with PC-3, in the assay with SK-HEP1, with SNU-638, with MDA-MB-231 and in the assay with HCT-116 was below 4.00 throughout.

With `CNc1ncnc2c1ncn2[C@@H]1C(F)=C(CO)[C@@H](O)[C@H]1O`, the pIC50 in the assay on A549 is 5.62; with PC-3 it was 4.82; in the assay on SK-HEP1, 5.56; with SNU-638, 5.64; with MDA-MB-231, 5.09; in the assay on HCT-116, 5.67.

For the molecule `Nc1nc(=O)n([C@@H]2C(F)=C(CO)[C@@H](O)[C@H]2O)cc1F`, the negative logarithm of the IC50 (pIC50) in the assay with A549, in the assay on PC-3, in the assay on SK-HEP1, with SNU-638, in the assay with MDA-MB-231 and in the assay on HCT-116 was below 4.00 in each case.

Regarding `O=c1nc(O)c(Cl)cn1[C@@H]1C(F)=C(CO)[C@@H](O)[C@H]1O`, the pIC50 in the assay on A549 was below 4.00; in the assay with PC-3, 4.21; in the assay on SK-HEP1, below 4.00; with SNU-638 it was 4.06; in the assay with MDA-MB-231, below 4.00; in the assay on HCT-116 it was below 4.00.

Consider `O=c1nc(O)c(F)cn1[C@@H]1C(F)=C(CO)[C@@H](O)[C@H]1O`, for which the pIC50 in the assay with A549 was below 4.00; in the assay with PC-3, 4.36; in the assay with SK-HEP1, 4.15; with SNU-638, 4.56; with MDA-MB-231 it was 4.17; in the assay with HCT-116, 4.28.

`Nc1nc(NC2CC2)c2ncn([C@@H]3C(F)=C(CO)[C@@H](O)[C@H]3O)c2n1`: the pIC50 with A549, in the assay on PC-3, with SK-HEP1, in the assay on SNU-638, in the assay with MDA-MB-231 and in the assay with HCT-116 was below 4.00 throughout.

With `CC(C)OC(=O)[C@H](C)N[P@](=O)(OCC1=C(F)[C@@H](n2cnc3c(N)ncnc32)[C@H](O)[C@@H]1O)Oc1ccccc1`, the pIC50 with A549 is 4.73; with PC-3 it was 4.98; in the assay on SK-HEP1 it was 4.62; in the assay with SNU-638 it was 5.52; in the assay with MDA-MB-231, 4.74; with HCT-116, 5.34.

For the molecule `O=c1nc(O)c(Br)cn1[C@@H]1C(F)=C(CO)[C@@H](O)[C@H]1O`, the pIC50 with A549 is below 4.00; with PC-3, 4.49; with SK-HEP1 it was 4.12; with SNU-638 it was 4.50; in the assay on MDA-MB-231 it was 4.36; in the assay on HCT-116 it was 4.48.

In the case of `Nc1ncnc2c1ncn2[C@@H]1C=C(CO)[C@@H](O)[C@H]1O` [NEOPLANOCIN A], the negative logarithm of the IC50 (pIC50) in the assay with A549 was 5.67; with PC-3 it was 5.67; in the assay on SK-HEP1, 5.63; with SNU-638, 6.09; in the assay on MDA-MB-231, 6.07; in the assay on HCT-116, 5.84.

As to `Nc1nc(=O)n([C@@H]2C(F)=C(CO)[C@@H](O)[C@H]2O)cc1Cl`, the pIC50 with A549, in the assay with PC-3, with SK-HEP1, in the assay with SNU-638, in the assay on MDA-MB-231 and in the assay on HCT-116 was below 4.00 throughout.

Consider `OCC1=C(F)[C@@H](n2cnc3c(NC4CC4)ncnc32)[C@H](O)[C@@H]1O`, for which the pIC50 in the assay on A549, in the assay on PC-3, in the assay with SK-HEP1, in the assay with SNU-638, in the assay on MDA-MB-231 and in the assay on HCT-116 was below 4.00 throughout.

On to `Nc1nc(O)c2ncn([C@@H]3C(F)=C(CO)[C@@H](O)[C@H]3O)c2n1`, for which the pIC50 in the assay with A549, in the assay with PC-3, in the assay with SK-HEP1, in the assay with SNU-638, in the assay with MDA-MB-231 and in the assay with HCT-116 was below 4.00 throughout.

`O=c1nc(O)c(I)cn1[C@@H]1C(F)=C(CO)[C@@H](O)[C@H]1O`: the pIC50 with A549 was below 4.00; with PC-3, 4.33; with SK-HEP1, below 4.00; in the assay with SNU-638 it was 4.15; in the assay with MDA-MB-231, 4.26; in the assay with HCT-116 it was 4.07.

These data come from ChEMBL document CHEMBL4152304, “Design, synthesis and anticancer activity of fluorocyclopentenyl-purines and - pyrimidines” (Eur J Med Chem, 2018).
